Published values pooled from the literature.
Protocols differ between the studies behind these lines.
PIK3CA H1047L: Phosphatidylinositol 4,5-bisphosphate 3-kinase catalytic subunit alpha isoform (PIK3CA, Homo sapiens, UniProt P42336, H1047L)
PIK3CA E545A: Phosphatidylinositol 4,5-bisphosphate 3-kinase catalytic subunit alpha isoform (PIK3CA, Homo sapiens, UniProt P42336, E545A)
PIK3CA C420R: Phosphatidylinositol 4,5-bisphosphate 3-kinase catalytic subunit alpha isoform (PIK3CA, Homo sapiens, UniProt P42336, C420R)
PIK3CA M1043I: Phosphatidylinositol 4,5-bisphosphate 3-kinase catalytic subunit alpha isoform (PIK3CA, Homo sapiens, UniProt P42336, M1043I)
PIK3CA: Phosphatidylinositol 4,5-bisphosphate 3-kinase catalytic subunit alpha isoform (PIK3CA, Homo sapiens, UniProt P42336)
PIK3CA Q546K: Phosphatidylinositol 4,5-bisphosphate 3-kinase catalytic subunit alpha isoform (PIK3CA, Homo sapiens, UniProt P42336, Q546K)

c1cncc(-c2cccc(Nc3nccc(NC4CCCCC4)n3)c2)c1
remaining binding (PIK3CA H1047L; binding, competition with immobilised ligand; 10 µM): 100%

Cc1cnn2ncc(-c3ccnc(N(C)C)n3)c2c1
remaining binding (PIK3CA H1047L; binding; 1 µM): 77%

O=C(c1ccc(Nc2ncc(Cl)c(-c3cc4ccccc4s3)n2)cc1)N1CCC(N2CCCC2)CC1
remaining binding (PIK3CA E545A; binding, competition with immobilised ligand; 1 µM): 99%

C[C@@H]1CN(c2cc(-c3n[nH]c4ccc(OC5(C)CC5)cc34)ncn2)C[C@H](C)O1
remaining binding (PIK3CA C420R; cell-free assay, competition with immobilised ligand; 0.1 µM): 72%

O=C(NCCCN1CCOCC1)c1ccc(Nc2nccc(-c3cc4ccccc4s3)n2)cc1
remaining binding (Phosphatidylinositol 4,5-bisphosphate 3-kinase catalytic subunit alpha isoform (PIK3CA, Homo sapiens, UniProt P42336, E542K); binding, competition with immobilised ligand; 1 µM): 41%

Cn1nc(C(F)(F)F)cc1-c1cnc(N2CCc3cc(S(=O)(=O)Nc4c(F)cc(Cl)cc4F)cc(N4CCCC4=O)c32)nc1
remaining binding (PIK3CA H1047L; cell-free assay, competition with immobilised ligand; 1 µM): 94%

CN(C)c1ncc(F)c(-c2cnn3ncccc23)n1
remaining binding (PIK3CA H1047L; binding; 1 µM): 100%

C[C@@H](c1ccc(-n2cnc3c(N)ncnc32)cc1)N1CCc2nn(C)c(Cc3ccccc3)c2C1=O
remaining binding (PIK3CA M1043I; binding, competition with immobilised ligand; 0.1 µM): 89%

COCCOc1nc(-c2ccc(Cl)nc2)nc2c1CN(C(=O)c1ncn3ccccc13)CC2
remaining binding (PIK3CA M1043I; cell-free assay, competition with immobilised ligand; 0.1 µM): 88%

N[C@H]1CCN(c2nccc(-c3cnn4ncccc34)n2)C1
remaining binding (PIK3CA H1047L; binding; 1 µM): 75%

O=C(O)[C@@H]1[C@@H](Cn2nnc3ccccc3c2=O)CC[C@H]1C(=O)c1ccc(OCCC2CCOCC2)cc1
remaining binding (PIK3CA; cell-free assay, competition with immobilised ligand; 1 µM): 100%

c1cnn2ncc(-c3ccnc(N4CCC45COC5)n3)c2c1
remaining binding (Phosphatidylinositol 4,5-bisphosphate 3-kinase catalytic subunit alpha isoform (PIK3CA, Homo sapiens, UniProt P42336, E545K); binding; 1 µM): 86%

Cc1cnc(Nc2ccc(C(=O)N3CCC(N4CCCC4)CC3)cc2)nc1-c1cc2ccccc2s1
remaining binding (PIK3CA E545A; binding, competition with immobilised ligand; 1 µM): 77%

COc1ncc2cc3ccccc3nc2c1C#N
remaining binding (PIK3CA Q546K; cell-free assay, competition with immobilised ligand; 5 µM): 99%

CNC(=O)[C@@H]1CC[C@@H](n2c(-c3ccc4cnccc4c3)nc3ccc(C(=O)NCc4cccc(C(N)=O)c4)cc32)C1
remaining binding (PIK3CA H1047L; binding, competition with immobilised ligand; 1 µM): 100%

CC(C)(O)c1cncc(-c2nc3ccc(F)cc3n2C2CC2)c1
remaining binding (PIK3CA M1043I; cell-free assay, competition with immobilised ligand; 1 µM): 100%

C[C@@H]1CCN(c2nccc(-c3cnn4ncccc34)n2)C1
remaining binding (PIK3CA E545A; binding; 1 µM): 88%

C[C@H](NC(=O)c1cnc2n1[C@](C)(Cc1ccc(C#N)cc1)C(=O)N2c1cc(Cl)c(F)c(Cl)c1)C(=O)NC1(c2ccccn2)CC1
remaining binding (PIK3CA C420R; cell-free assay, competition with immobilised ligand; 1 µM): 93%

COc1cnc(Nc2cccc(S(N)(=O)=O)c2)nc1N1CCN(c2ccccc2)C(=O)C1
remaining binding (Phosphatidylinositol 4,5-bisphosphate 3-kinase catalytic subunit alpha isoform (PIK3CA, Homo sapiens, UniProt P42336, H1047Y); binding, competition with immobilised ligand; 1 µM): 81%

O=C(NCC1CCOCC1)c1n[nH]cc1NC(=O)c1c(F)cccc1F
remaining binding (PIK3CA E545A; binding, competition with immobilised ligand; 1 µM): 100%

O=C(NCc1ncc(C(F)(F)F)cc1Cl)c1ccc2c(c1)C1(CCS(=O)(=O)CC1)[C@@H](C1CC1)N2S(=O)(=O)c1ccc(F)cc1
remaining binding (PIK3CA Q546K; cell-free assay, competition with immobilised ligand; 1 µM): 72%

CN(C)c1nccc(-c2cnn3ncccc23)n1
remaining binding (PIK3CA; binding; 1 µM): 97%
